From ChEMBL document CHEMBL5131497, “Design, Synthesis, and Characterization of TNP-2198, a Dual-Targeted Rifamycin-Nitroimidazole Conjugate with Potent Activity against Microaerophilic and Anaerobic Bacterial Pathogens” (J Med Chem, 2022)
Converted amounts (≈) assume the structure as drawn.

Assays:
[1] = system: Gardnerella vaginalis; assay: Resistance development in Gardnerella vaginalis MMX 5973 assessed as spontaneous resistance frequency using at 4.50 x 10^8 CFU inoculum at 2 ug/ml; format: functional; details: dose 2 µg/ml
Outline: (§1)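 Resistant colonies were counted at each drug concentration in two separate tests (test 1, test 2) and averaged. The spontaneous resistance frequency was taken from the mean colony count relative to the inoculum plated. Drug levels tested were 0.5, 1, 2 and 4 µg/mL, and a mutation prevention concentration (MPC) was also reported.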

[2] = Drug distribution in Sprague-Dawley rat vaginal secretion measured at 0.5 hrs; format: ADME, tissue-based, Vaginal fluid; details: female, read-out: Ct
Outline: (§2)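 Sprague–Dawley rats were dosed with TNP-2198. Concentrations were measured in plasma (ng/mL) and in tissues or contents (ng/g) at 0.5, 2, 6, 12 and 24 h after dosing. Values below the limit of quantification are reported as BLOQ.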

[3] = system: Veillonella parvula; assay: Antibacterial activity against Veillonella parvula ATCC 17745 MMX 1272; format: functional
[4] = system: Helicobacter pylori; assay: Antibacterial activity against metronidazole-resistant Helicobacter pylori CB1573 harboring rdxAR16S mutant measured after 5 days by agar dilution method; format: functional; details: CB1573, 120 h, time 5 day
Outline: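 Agar dilution per CLSI. Wild-type ATCC 700392 (CB1531) and its derivatives carry defined resistance determinants. Drugs, alone or in 1:1 molar mixtures, were diluted 2-fold from 100× stocks into Mueller–Hinton agar with aged (≥2 weeks) sheep blood (5% v/v). MIC read after 5 days at 35 °C under microaerobic conditions from a campylobacter gas-generating system.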

[5] = system: Clostridioides difficile; assay: Antibacterial activity against fluoroquinolone-resistant Clostridioides difficile CB1941 harboring gyrAD71Y/T82A mutant measured after 3 days; format: functional; details: CB1941, 72 h, time 3 day
[6] = Drug distribution in Sprague-Dawley rat vaginal tissue measured at 2 hrs; format: ADME, tissue-based, Vagina; details: female, read-out: Ct; outline: as §2
[7] = system: Staphylococcus aureus; assay: Antibacterial activity against Staphylococcus aureus ATCC 29213; format: functional
[8] = system: Helicobacter pylori; assay: Antibacterial activity against Helicobacter pylori clinical isolate China; format: functional
[9] = system: Fusobacterium nucleatum; assay: Antibacterial activity against Fusobacterium nucleatum ATCC 10953; format: functional
[10] = Drug distribution in Sprague-Dawley rat plasma measured at 0.5 hrs; format: ADME, cell-free; outline: as §2
[11] = system: Helicobacter pylori; assay: Resistance development in Helicobacter pylori MMX 3719 assessed as spontaneous resistance frequency using at 1.90 x 10^8 CFU inoculum at 4 ug/ml; format: functional; details: dose 4 µg/ml
Outline: (§3)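 H. pylori MMX 3719 exposed to 0.5, 1, 2 and 4 µg/mL drug with an inoculum of 1.90×10^8 CFU at each level. Two independent tests were run, and resistant colonies were counted and averaged. A spontaneous resistance frequency was reported for each concentration, and the MPC was taken across the concentrations tested.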

[12] = Drug distribution in Sprague-Dawley rat plasma measured at 6 hrs; format: ADME, cell-free; outline: as §2
[13] = system: Prevotella bivia; assay: Antibacterial activity against Prevotella bivia ATCC 29303/MMX 5718; format: functional
[14] = system: Helicobacter pylori; assay: Antibacterial activity against Helicobacter pylori infected in C57/BL6 mouse assessed as bacterial load in stomach at 15 mg/kg administered twice daily via oral gavage starting from 7 days post inoculation and administered for 7 days (reference value: 5.25 log10CFU); format: functional; details: time 7 day
[15] = Drug distribution in Sprague-Dawley rat large intestine tissue measured at 12 hrs; format: ADME, tissue-based; details: read-out: Ct; outline: as §2
[16] = Drug distribution in Sprague-Dawley rat stomach tissue measured at 24 hrs; format: ADME, tissue-based; details: read-out: Ct; outline: as §2
[17] = Drug distribution in Sprague-Dawley rat ascites fluid measured at 12 hrs; format: ADME, tissue-based, Ascitic fluid; details: read-out: Ct; outline: as §2
[18] = Half life in C57BL/6 mouse at 5 mg/kg, iv; format: ADME, organism-based; details: in vivo
[19] = Tmax in Sprague-Dawley rat at 50 mg/kg, po; format: ADME, organism-based; details: in vivo
[20] = Drug distribution in Sprague-Dawley rat large intestine content measured at 12 hrs; format: ADME, tissue-based; details: read-out: Ct; outline: as §2
[21] = system: Gardnerella vaginalis; assay: Antibacterial activity against Gardnerella vaginalis ATCC 14018; format: functional
[22] = Drug distribution in Sprague-Dawley rat stomach content measured at 0.5 hrs; format: ADME, tissue-based; details: read-out: Ct; outline: as §2
[23] = system: Gardnerella vaginalis; assay: Resistance development in Gardnerella vaginalis MMX 5973 assessed as spontaneous resistance frequency using at 4.50 x 10^8 CFU inoculum at 4 ug/ml; format: functional; details: dose 4 µg/ml; outline: as §1
[24] = AUC in C57BL/6 mouse at 20 mg/kg, po; format: ADME, organism-based; parameters: dose 20 mg/kg, route po; details: in vivo
Outline: (§4)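 Plasma PK after single intravenous or oral dosing. Mice C57BL/6 at 5 mg/kg IV or 20 mg/kg PO; Sprague–Dawley rats at 10 mg/kg IV or 50 mg/kg PO; beagle dogs at 5 mg/kg IV or 25 mg/kg PO. AUC reported in ng·h/mL. Clearance from the IV arms in mL/min·kg.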

[25] = Drug distribution in Sprague-Dawley rat large intestine tissue measured at 24 hrs; format: ADME, tissue-based; details: read-out: Ct; outline: as §2
[26] = AUC in Beagle dog at 25 mg/kg, po; format: ADME, organism-based, Canis lupus familiaris; parameters: dose 25 mg/kg, route po; details: in vivo; outline: as §4
[27] = system: Bifidobacterium longum; assay: Antibacterial activity against Bifidobacterium longum ATCC 15707; format: functional
[28] = system: Helicobacter pylori; assay: Resistance development in Helicobacter pylori MMX 3719 assessed as spontaneous resistance frequency using at 1.90 x 10^8 CFU inoculum at 2 ug/ml; format: functional; details: dose 2 µg/ml; outline: as §3
[29] = system: Clostridioides difficile; assay: Resistance development in Clostridioides difficile MMX 4381 assessed as spontaneous resistance frequency using at 1.23 x 10^9 CFU inoculum at 0.5 ug/ml; format: functional; details: dose 0.5 µg/ml
[30] = Clearance in C57BL/6 mouse at 5 mg/kg, iv; format: ADME, organism-based; details: in vivo; outline: as §4
[31] = system: Clostridioides difficile; assay: Antibacterial activity against Clostridioides difficile BAA 1382; format: functional
[32] = Drug distribution in Sprague-Dawley rat vaginal tissue measured at 0.5 hrs; format: ADME, tissue-based, Vagina; details: female, read-out: Ct; outline: as §2
[33] = AUC in C57BL/6 mouse at 5 mg/kg, iv; format: ADME, organism-based; parameters: dose 5 mg/kg, route iv; details: in vivo; outline: as §4
[34] = Half life in Sprague-Dawley rat at 10 mg/kg, iv; format: ADME, organism-based; details: in vivo
[35] = system: Gardnerella vaginalis; assay: Resistance development in Gardnerella vaginalis MMX 5973 assessed as spontaneous resistance frequency using at 4.50 x 10^8 CFU inoculum at 0.5 ug/ml; format: functional; details: dose 0.5 µg/ml; outline: as §1
[36] = Half life in C57BL/6 mouse at 20 mg/kg, po; format: ADME, organism-based; details: in vivo
Outline: (§5)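 Single-dose PK of TNP-2198 was run in C57BL/6 mice (IV 5 mg/kg; PO 20 mg/kg) and beagle dogs (IV 5 mg/kg; PO 25 mg/kg). Terminal half-life (h) was derived from plasma profiles, together with Tmax, Vdss, CL, AUC and oral bioavailability.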

[37] = Drug distribution in Sprague-Dawley rat stomach content measured at 6 hrs; format: ADME, tissue-based; details: read-out: Ct; outline: as §2
[38] = system: Prevotella bivia; assay: Antibacterial activity against metronidazole-resistant Prevotella bivia MMX 3454; format: functional
[39] = system: Peptostreptococcus sp.; assay: Antibacterial activity against Peptostreptococcus magnus ATCC 14956; format: functional
[40] = system: Clostridium sporogenes; assay: Antibacterial activity against Clostridium sporogenes ATCC 19404; format: functional
[41] = Drug distribution in Sprague-Dawley rat vaginal tissue measured at 6 hrs; format: ADME, tissue-based, Vagina; details: female, read-out: Ct; outline: as §2
[42] = Half life in Beagle dog at 25 mg/kg, po; format: ADME, organism-based, Canis lupus familiaris; details: in vivo; outline: as §5
[43] = system: Gardnerella vaginalis; assay: Antibacterial activity against Gardnerella vaginalis clinical isolate USA; format: functional
[44] = Drug distribution in Sprague-Dawley rat gums measured at 12 hrs; format: ADME, tissue-based, Gingiva; details: read-out: Ct; outline: as §2

## CO[C@H]1/C=C/O[C@@]2(C)Oc3c(C)c(O)c4c(c3C2=O)C2=NC3(CCN(CCn5c([N+](=O)[O-])cnc5C)CC3)NC2=C(NC(=O)/C(C)=C\C=C\[C@H](C)[C@H](O)[C@@H](C)[C@@H](O)[C@@H](C)[C@H](OC(C)=O)[C@@H]1C)C4=O [RIFASUTENIZOL]
[1]
  Activity: <2 10^-9No_unit
[2]
  concentration at 0.5 h: 4190 ng/g
[3]
  MIC: 2 µg/mL (≈ 2.12 µM)
[4]
  MIC: ≤ 0.002 µg/mL
[5]
  MIC: ≤ 0.002 µg/mL
[6]
  concentration at 2 h: 5900 ng/g
[7]
  MIC: 0.015 µg/mL (≈ 0.0159 µM)
[8]
  MIC: ≤ 0.002 µg/mL
[9]
  MIC: 0.12 µg/mL (≈ 0.127 µM)
[10]
  concentration at 0.5 h: 1700 ng/mL
[11]
  Activity: <5 10^-9No_unit
[12]
  concentration at 6 h: 1440 ng/mL
[13]
  MIC: 0.015 µg/mL (≈ 0.0159 µM)
[14]
  Activity: 1.94 log10CFU
[15]
  concentration at 12 h: 31.6 ng/g
[16]
  concentration at 24 h: 14.4 ng/g
[17]
  concentration at 12 h: 84.5 ng/g
[18]
  half-life: 48 min
[19]
  Tmax: 108 min
[20]
  concentration at 12 h: 2980 ng/g
[21]
  MIC: 0.004 µg/mL (≈ 0.00424 µM)
[22]
  concentration at 0.5 h: 3.26e+06 ng/g
[23]
  Activity: <2 10^-9No_unit
[24]
  AUC: 3040 ng·h/mL
[25]
  concentration at 24 h: 7.26 ng/g
[26]
  AUC: 14800 ng·h/mL
[27]
  MIC: 0.015 µg/mL (≈ 0.0159 µM)
[28]
  Activity: <5 10^-9No_unit
[29]
  Activity: 8 10^-9No_unit
[30]
  clearance: 23 mL/min/kg
[31]
  MIC: 0.00025 µg/mL (≈ 0.000265 µM)
[32]
  concentration at 0.5 h: 2800 ng/g
[33]
  AUC: 3760 ng·h/mL
[34]
  half-life: 46.2 min
[35]
  Activity: <2 10^-9No_unit
[36]
  half-life: 30.6 min
[37]
  concentration at 6 h: 28800 ng/g
[38]
  MIC: 0.015 µg/mL (≈ 0.0159 µM)
[39]
  MIC: 0.0005 µg/mL (≈ 0.00053 µM)
[40]
  MIC: 0.015 µg/mL (≈ 0.0159 µM)
[41]
  concentration at 6 h: 2590 ng/g
[42]
  half-life: 204 min
[43]
  MIC: ≤ 0.004 µg/mL
  MIC90: 0.06 µg/mL (≈ 0.0636 µM)
[44]
  concentration at 12 h: 115 ng/g
